Screens from PubChem BioAssay.
Sampled rows, rich in hits. Any-hit rate of the full collection: about 4.6%.
NLRP3 yeast inh = inhibitors of NALP3 inflammasome in yeast; Yeast reconstituted NLRP3/ASC/caspase-1, beta-gal luminescence, 24 h; inhibition, % at 10 µM; actives 0.39% (n = 330,000); AID 2825;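 active = inhibition of 50% or more; inactive = inhibition below 50%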;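 also: plate controls were induced DMSO wells for no effect and uninduced yeast grown without galactose for full effect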
NALP1 inh = blocks the NALP1 inflammasome reconstituted in yeast; S. cerevisiae NALP1/ASC/caspase-1 growth, X-gal OD620, 72 h; inhibition, % at 10 µM; actives 0.61% (n = 280,000); in the data active = inhibition mostly above about 24%, no sharp cut-off; inactive = mostly below about 32%
DSG3 Ab inh = human desmoglein-3 autoantibody binding inhibition. P32926. AID 588358. actives 0.48% (n = 310,000). binding (percent of control), % at 10 µM. DSG3-coupled beads, scFv-anti-DSG3-GFP binding, flow cytometry; hits give low values;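 active = binding more than 3 SD below its plate's average and above zero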;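 also: hits lower antibody fragment binding to DSG3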
PolyA inh = yeast polyadenylation inhibition. S. cerevisiae SKY197-pL101 polyadenylation reporter, beta-gal luminescence; efflux-impaired pdr1/pdr3 knockout yeast; score 100 = 6 SD above DMSO. activity score, % at 12 µM. actives 0.02% (n = 300,000). AID 1875;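 active = lowest replicate activity score at least 50, where 100 means six control SD above control mean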;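 also: yeast exposed to compound for 9 h at 30 °C; higher score means more reporter readthrough which indicates perturbed polyadenylation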
Arrestin-AP2 inh = human beta-arrestin and AP2 interaction inhibition; inhibition, % at 10 µM; FITC-arrestin peptide / GST-AP2 beads, flow cytometry; AP2 beta2 appendage carries R879A mutation; AID 504490; actives 0.31% (n = 340,000);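 active = inhibition above a set limit, near 3 SD of compounds lacking own fluorescence, cut at about 54% in these data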;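 also: plate controls were DMSO wells for no effect and 5 µM unlabelled arrestin peptide for full effect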
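test system = AP2 appendage R879A on GSH beads | buffer or medium = PBS plus Tween 20 (0.05%) and BSA (0.1%) | incubation = 12 min plus 1 h, RT | detection = bead flow cytometry, FITC channel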
ALR inh = inhibitors of human sulfhydryl oxidase ALR | purified ALR, DTT oxidation, H2O2 HRP-luminol luminescence | inhibition, % (test concentration not listed) | actives 3.8% (n = 290,000) | P55789;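 active = mean replicate inhibition above about 79%, with every replicate also reaching it, limit read from the data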
Arr-AP2 CP1 = human beta-arrestin and AP2 interaction inhibition, cherry pick; shares compounds with Arrestin-AP2 inh; actives 2% (n = 1,300); inhibition, % at 10 µM; AID 504908; GST-AP2 beads, FITC arrestin peptide binding, flow cytometry; GST-fused beta2-adaptin appendage, R879A mutant;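 active = inhibition above a set limit, roughly 3 SD of non-fluorescent compound noise, cut at about 38% in these data; inactive = inhibition at or below that limit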;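 also: loss of bead fluorescence from 50 nM FITC arrestin peptide bound to appendage; 0% = negative control wells and 100% = excess unlabelled arrestin peptide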
GST GSH counter = disrupts GST binding to glutathione beads, arrestin-AP2 artifact | shares compounds with Arrestin-AP2 inh | GST-fluorescein binding to GSH beads, fluorescence, counter-screen | inhibition, % at 10 µM | actives 2% (n = 1,300) | AID 588338;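 active = inhibition above 50%, about 3 SD of the inhibition seen with non-fluorescent compounds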;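 also: fluorescein maleimide labelled GST captured on 4 micron glutathione beads; higher means more loss of bead fluorescence from quenching or blocked binding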
Active calls of the source: *; . = no result shown.

SMILES	NLRP3 yeast inh	NALP1 inh	DSG3 Ab inh	PolyA inh	Arrestin-AP2 inh	ALR inh	Arr-AP2 CP1	GST GSH counter
COc1ccc2oc(C(=O)Nc3nc(C)cs3)c(C)c2c1	15	.	93	.	63*	-5	-2	7
O=C(Cc1ccccc1[N+](=O)[O-])OCc1cccc([N+](=O)[O-])c1	18	18	.	-13	.	.	.	.
O=C1CN(C(=O)COC(=O)c2ccc(Br)o2)c2ccccc2N1	12	.	.	.	-3	.	.	.
CCOC(=O)C1=C(COC(=O)C(C)(C)Oc2ccc(Cl)cc2)NC(=O)NC1C (stereo unspecified)	15	.	.	.	19	-3	-6	-5
CCOC(=O)/C(C#N)=C/c1ccc(SC)cc1	-1	17	89	3	14	-2	.	.
CC(C)NC(=O)NC(=O)CSc1nnc(C(F)(F)F)n1C	8	-5	97	1	66*	1	-3	-7
CCOC(=O)CSC1=N/C(=C\c2cccnc2)C(=O)N1c1ccc(OC)cc1	-7	15	100	-6	105*	6	2	-4
COc1ccc(/C=C/C(=O)c2ccccc2)cc1COc1ccccc1F	1	8	.	-4	56*	4	17	-7
N#Cc1cn(CCOc2ccc(F)cc2)c2ccccc12	-7	-15	98	-7	57*	5	8	-9
Cc1ccccc1Nc1n[nH]c(=S)s1	.	.	109	.	.	.	.	.
COc1ccc(Cl)cc1NS(=O)(=O)c1cccc(C(=O)NCC(c2ccco2)N(C)C)c1 (stereo unspecified)	12	8	116	-24	-9	1	.	.
COc1ccc([C@H]2CC(=O)C=C(c3cccc4c3Oc3ccccc3S4)C2)cc1OC	22	.	99	.	-4	-6	.	.
CN(Cc1cccc(F)c1)C(=O)c1cc(S(=O)(=O)N2CCOCC2)ccc1N1CCCC1	25	.	.	.	-2	1	-4	-4
Cc1ccnc(NC(=O)c2cccc(S(=O)(=O)N3CCCC3)c2)c1	3	17	96	-4	60*	-6	24	1
CCOC(=O)c1c(C)[nH]c(C(=O)OCC(=O)c2ccc3c(c2)NC(=O)CO3)c1C	14	.	103	-1	18	.	.	.
O=C1c2cccc3cccc(c23)C(=O)N1Cc1ccccn1	.	.	104	.	.	.	.	.
O=C(Nc1ccc2c(c1)Cc1ccccc1-2)c1cc2ccccc2o1	1	.	93	2	7	-12	.	.
CCN1/C(=C/C=C/c2sc3ccccc3[n+]2CC)Sc2ccccc21	43	.	-10*	93*	75*	100*	33	32
O=C1C=CC(=O)c2c(O)c(N3CCN(CCO)CC3)c(Cl)c(O)c21	.	.	63	.	80*	.	44*	8
COc1ccc(S(=O)(=O)Nc2c(NC3CCCCC3)c3ccccc3oc2=O)cc1OC	0	9	105	-2	-7	49	.	.
CC(C)c1ccc(NC(=O)c2ccccc2NC(=O)C2CCCCC2C(=O)O)cc1 (stereo unspecified)	7	7	104	7	54*	3	-6	-6
COc1ccc(S(=O)(=O)N2CCOCC2)cc1NC(=O)c1cc(=O)[nH]c2ccccc12	5	.	101	.	-2	-5	-15	-2
Cc1ccccc1C(=O)Nc1cccc(C(=O)N/N=C/c2ccc3c(c2)OCO3)c1	11	8	102	-7	-8	-1	.	.
C=CCNC(=O)c1nc2ccccc2s1	2	-62	89	-9	-5	.	.	.
